# Measured values reported in ChEMBL document CHEMBL2434825, “2-Heteroarylimino-5-arylidene-4-thiazolidinones as a new class of non-nucleoside inhibitors of HCV NS5B polymerase” (Eur J Med Chem, 2013).
# pIC50: −log10 of the molar value. Calls of active or inactive are those of the source. The rule behind the calls is not given here.
# How the values were obtained:
# Hepatitis C virus [1] = experiment: Antiviral activity against Hepatitis C virus subtype 1b infected in human HuH7 cells assessed as inhibition of viral RNA replication at 100 uM after 42 hrs by […] assay relative to control; format: functional, Hepacivirus hominis; details: genotype 1b; for inhibition at 100 µM: Huh-7, 42 h; for inhibition: Hepacivirus hominis, Huh-7
# Method in brief: (§1)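 Replicon reporter cells (Huh7/Rep-Feo1b for 1b; Huh7.5-FGR-JC1-Rluc2A for 2a) kept in DMEM, 10% FCS, 0.5 mg/mL G418, 37 °C, 5% CO2. Seeded 1 × 10^4 cells/well, treated 8 h later with 100 μM compound or DMSO for 42 h. Luciferase signal read as percent of DMSO controls. Viability by MTS assay in parental Huh7.5 cells. Average of two independent experiments in duplicate.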
# [2] = Inhibition of HCV NS5B RdRp activity transfected in BHK cells at 100 uM after 42 hrs by dual-glo luciferase reporter gene assay relative to control; format: cell-based; details: Hepacivirus hominis
# Method in brief: (§2)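 BHK cells stably carrying NS5B plus bicistronic (+)FLuc-(−)UTR-RLuc reporter, grown in DMEM, 10% FBS, 1 mg/mL G418, blasticidin. Seeded 1 × 10^4 cells/well, given 100 μM compound 8 h later, lysed 42 h post-treatment, dual luciferase read. Viability taken as firefly luciferase relative to DMSO controls. NS5B activity taken as percent reduction in RLuc/FLuc ratio versus DMSO. Two independent experiments in duplicate.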
# [3] = Selectivity ratio for Hepatitis C virus subtype 2a infected in human Huh7.5 cells over Hepatitis C virus subtype 1b infected in human HuH7 cells; format: functional, Huh-7
# Hepatitis C virus [4] = experiment: Antiviral activity against Hepatitis C virus subtype 2a infected in human Huh7.5 cells assessed as inhibition of viral RNA replication at 100 uM after 42 hrs by […] assay relative to control; format: functional, Hepacivirus hominis; details: genotype 2a; for inhibition at 100 µM: Huh-7, 42 h; for inhibition: Hepacivirus hominis, Huh-7; method in brief: as §1
# [5] = Cytotoxicity against human Huh7.5 cells assessed as cell viability at 100 uM after 42 hrs by MTS assay; format: cell-based, Huh-7; details: read-out: Activity
# Hepacivirus hominis = experiment: Inhibition of HCV NS5BCdelta21 RdRp activity at 100 uM after 1 hr by liquid scintillation counting analysis in presence of [alpha-32P]UTP relative to control
# Method in brief: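 Template 0.25 μM polyrA/U12, with 25 μM UTP plus [α-32P]UTP. Inhibitor at 100 μM, 1 h, 30 °C. Stopped with cold 5% TCA/0.5 mM pyrophosphate, product filter-captured and counted by scintillation. Background-subtracted, relative to DMSO (100%). At least two independent experiments in duplicate.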
# [6] = Cytotoxicity against BHK cells transfected with HCV NS5B RdRp assessed as cell viability at 100 uM after 42 hrs by luciferase reporter gene assay; format: cell-based, Mesocricetus auratus; details: hamster, read-out: Activity; method in brief: as §2
# [7] = Inhibition of HCV NS5BCdelta21 RdRp activity after 1 hr by liquid scintillation counting analysis in presence of [alpha-32P]UTP; parameters: species or system Hepacivirus hominis
# Method in brief: (§3)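 NS5BCΔ21 (300 ng) was incubated 1 h at 30 °C with 0.25 μM polyrA/U12, 25 μM UTP plus [α-32P]UTP and 1.0 mM MnCl2 in 20 mM Tris-HCl pH 7.0 with NaCl, Na glutamate, DTT, BSA, Tween-20, glycerol and RNase inhibitor. Reactions were stopped with cold 5% TCA/pyrophosphate, captured on GF-B filters and scintillation-counted versus a background-subtracted DMSO control. Screening used 100 μM; IC50 came from 8–12-point curves, duplicate, two experiments.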
# [8] = Inhibition of 6xHis-tagged HCV NS5B RdRp activity; parameters: species or system Hepacivirus hominis; method in brief: as §3
# [9] = Inhibition of HCV NS5B RdRp activity; parameters: species or system Hepacivirus hominis; method in brief: as §3
SMILES,inhibition at 100 µM (Hepatitis C virus [1]) [%],inhibition [2],Selectivity ratio [3],inhibition at 100 µM (Hepatitis C virus [4]) [%],"viability at 42 h, 100 µM [5] [%]",inhibition (Hepacivirus hominis) [%],"viability at 42 h, 100 µM [6] [%]",pIC50 [7],pIC50 [8],inhibition (Hepatitis C virus [1]),inhibition (Hepatitis C virus [4]),pIC50 [9]
O=C1N/C(=N\c2nnc(-c3ccc(F)cc3)s2)S/C1=C\c1ccc(Cl)cc1Cl,29.4,inactive,1.6,54.7,4.2,11.5,0,–,–,–,–,–
O=C(CCl)Nc1nnc(-c2ccc(Cl)cc2)s1,–,–,–,–,81.9,20,98.9,–,–,–,–,–
COc1cccc(OC)c1/C=C1\S/C(=N/c2nnc(-c3ccc(Cl)cc3)s2)NC1=O,97.7,–,–,98.9,80.4,24.1,87.4,–,–,–,–,–
Nc1nnc(-c2ccc(Cl)cc2)s1,37.4,inactive,1.6,72.8,32.4,16.8,28.6,–,–,–,–,–
O=C1N/C(=N\c2nnc(-c3ccc(Cl)cc3)s2)S/C1=C\c1cccc(F)c1,92.8,63.1%,–,95.6,60.3,65.5,58.1,4.32,–,–,–,–
O=C1CS/C(=N/c2nnc(-c3ccc(Cl)cc3)s2)N1,54.1,65.7%,1.6,89.8,13.3,74.4,15.2,4.37,–,–,–,–
O=C1N/C(=N\c2nnc(-c3ccc(Cl)cc3)s2)S/C1=C\c1ccc(F)cc1,82.2,inactive,–,94.9,64.2,25,73.1,–,–,–,–,–
O=C1N/C(=N\c2nnc(-c3ccc(Cl)cc3)s2)S/C1=C\c1c(Cl)cccc1Cl,98.5,–,–,98.1,76,82,94.9,5.25,–,–,–,–
O=C1N/C(=N\c2nnc(-c3ccc(F)cc3)s2)S/C1=C\c1ccc([N+](=O)[O-])cc1,51.2,7%,–,50.4,13.9,24.1,14.6,–,–,–,–,–
O=C1N/C(=N\c2nnc(-c3ccc(F)cc3)s2)S/C1=C\c1ccccc1Cl,98,61%,–,95.3,15.6,53.9,11.4,4.19,–,–,–,–
COc1cccc(OC)c1/C=C1\S/C(=N/c2nnc(-c3ccc(F)cc3)s2)NC1=O,87.7,inactive,–,93.2,63,19.7,73.7,–,–,–,–,–
O=C1/C(=C/c2ccc(Br)cc2)SC(=S)N1NS(=O)(=O)c1ccccc1,–,–,–,–,–,–,–,–,6.36,–,–,–
O=C1N/C(=N\c2nnc(-c3ccc(Cl)cc3)s2)S/C1=C\c1c(F)cccc1Cl,–,inactive,–,–,0,60.3,0,4.34,–,inactive,inactive,–
O=C(CCl)Nc1nnc(-c2ccc(F)cc2)s1,–,–,–,–,84.8,16,98.3,–,–,–,–,–
O=C(NN1C(=O)CSC1c1ccccc1F)c1cc(-c2ccc(F)cc2F)ccc1O (stereo not drawn),–,–,–,–,–,–,–,–,–,–,–,4.32
O=C1N/C(=N\c2nnc(-c3ccc(Cl)cc3)s2)S/C1=C\c1ccccc1F,96.4,65.6%,–,98.5,13.1,56.2,12.8,4.25,–,–,–,–
O=C1N/C(=N\c2nnc(-c3ccc(F)cc3)s2)S/C1=C\c1cccc(F)c1,95.5,85.9%,–,98,59.7,72,55.1,4.46,–,–,–,–
O=C1N/C(=N\c2nnc(-c3ccc(F)cc3)s2)S/C1=C\c1ccccc1F,97.4,11%,–,96.1,59.9,62.4,55.7,4.29,–,–,–,–
O=C1N/C(=N\c2nnc(-c3ccc(Cl)cc3)s2)S/C1=C\c1ccc([N+](=O)[O-])cc1,–,–,–,–,–,33,–,–,–,–,–,–
O=C1N/C(=N\c2nnc(-c3ccc(F)cc3)s2)S/C1=C\c1c(F)cccc1Cl,99.4,–,–,98.5,74.6,28.1,89.8,–,–,–,–,–
Nc1nnc(-c2ccc(F)cc2)s1,46.8,9.4%,–,52.4,18.6,15.4,–,–,–,–,–,–
O=C1N/C(=N\c2nnc(-c3ccc(F)cc3)s2)S/C1=C\c1c(Cl)cccc1Cl,98.8,13.6%,–,98.9,73.2,74.1,72.2,4.70,–,–,–,–
O=C1N/C(=N\c2nnc(-c3ccc(Cl)cc3)s2)S/C1=C\c1ccc(Cl)cc1Cl,–,inactive,–,–,0,25.7,0,–,–,inactive,inactive,–
O=C1CS/C(=N/c2nnc(-c3ccc(F)cc3)s2)N1,70,57.9%,–,72.8,14,76.1,–,4.41,–,–,–,–
O=C1N/C(=N\c2nnc(-c3ccc(Cl)cc3)s2)S/C1=C\c1ccccc1Cl,–,inactive,–,–,0,73.6,0,4.47,–,inactive,inactive,–
